The text below walks through data of ChEMBL document CHEMBL1649405, “Structure-activity relationships study of 6-chloro-4-(2-chlorophenyl)-3-(2-hydroxyethyl) quinolin-2(1H)-one derivatives as novel non-nucleoside anti-hepatitis B virus agents” (Eur J Med Chem, 2011).

The structures appear in SMILES notation.

Series [1] deals with Hepatitis B virus. Kind of series: Antiviral activity against Hepatitis B virus infected in human HepG2(2.2.15) cells assessed as inhibition of viral e antigen secretion after 6 days by ELISA. It counts as functional, organism-based. The settings on record: HepG2 2.2.15, 144 h. The method, boiled down: (§1)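 HepG 2.2.15 cells in DMEM with 10% FBS, 37 °C, 5% CO2. Treated for 6 days with refeeding every other day. Culture medium centrifuged at 6000 g to clear debris. HBeAg or HBsAg measured by quantitative ELISA on a microplate reader. IC50 = concentration giving 50% inhibition of secretion. Mean of two independent experiments.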

For series [2], the system named is Hepatitis B virus. Kind of series: Antiviral activity against Hepatitis B virus infected in human HepG2(2.2.15) cells assessed as inhibition of viral surface antigen secretion after 6 days by ELISA. The settings on record: HepG2 2.2.15, 144 h. The class given is functional, organism-based. The method, boiled down:
as §1

Series [3] is described as follows: Cytotoxicity against human HepG2(2.2.15) cells. The class given is cell-based. The essentials:
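HepG 2.2.15 cells in DMEM with 10% FBS, 37 °C, 5% CO2. CC50 = concentration killing 50% of cells. Mean of two independent experiments.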

The nature of series [4]: Selectivity index, ratio of CC50 for human HepG2(2.2.15) cells to IC50 for Hepatitis B virus infected in human HepG2(2.2.15) cells assessed as inhibition of viral surface antigen secretion. It counts as functional. The essentials: (§2)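 Ratio of CC50 in HepG 2.2.15 cells to the IC50 for HBeAg or HBsAg secretion. Both values come from ELISA and cytotoxicity runs on the same cell line. Each input is the mean of two independent experiments.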

The nature of series [5]: Selectivity index, ratio of CC50 for human HepG2(2.2.15) cells to IC50 for Hepatitis B virus infected in human HepG2(2.2.15) cells assessed as inhibition of viral e antigen secretion. It counts as functional. The essentials: as §2

For the compound `Clc1ccc2nc3c(c(-c4ccccc4Cl)c2c1)CCO3`, the 50% inhibitory concentration (IC50) in the series on Hepatitis B virus [1] and with Hepatitis B virus [2] was greater than 280 µM each time. Also, the 50% cytotoxic concentration (CC50) in series [3] was greater than 280 µM.
`O=c1cc(-c2ccccc2Cl)c2cc(Cl)ccc2[nH]1`: the half-inhibitory concentration (IC50) was greater than 1000 µM in the series with Hepatitis B virus [1] and 460 µM in the series with Hepatitis B virus [2].
Regarding `O=C(/C=C/c1cccnc1)OCCc1c(-c2ccccc2Cl)c2cc(Cl)ccc2[nH]c1=O`, the figures for the IC50 in the series with Hepatitis B virus [1] and in the series with Hepatitis B virus [2] were 2200 µM and 34 µM, respectively. Moreover, the “Selectivity Index” value in series [4] is recorded as 1.1; in series [5], less than 1. Further, the midpoint of cytotoxicity in series [3], the CC50, lay at 39 µM.
Regarding `CC(C)C(=O)OCCc1c(-c2ccccc2Cl)c2cc(Cl)ccc2[nH]c1=O`, the IC50 in the series on Hepatitis B virus [1] was greater than 62 µM; in the series on Hepatitis B virus [2], 37 µM. For the same compound, the “Selectivity Index” value in series [4] is 1.7; in series [5], less than 1. The same compound displayed a cytotoxic concentration (CC50) in series [3] of 62 µM.
Regarding `O=C(COc1ccccc1)OCCc1c(-c2ccccc2Cl)c2cc(Cl)ccc2[nH]c1=O`, the IC50 was greater than 81 µM with Hepatitis B virus [1] and 56 µM in the series with Hepatitis B virus [2]. Further, the “Selectivity Index” value in series [4] is given as 1.5; in series [5], less than 1. In addition, in series [3], the CC50 was determined as 81 µM.
The corresponding values for `O=C(OCCc1c(-c2ccccc2Cl)c2cc(Cl)ccc2[nH]c1=O)c1ccc([N+](=O)[O-])cc1` are 1600 µM, 1200 µM, 1.4, 1 and 1600 µM.
For `C/C=C/C=C/C(=O)OCCc1c(-c2ccccc2Cl)c2cc(Cl)ccc2[nH]c1=O` the same measures were 26 µM, 23 µM, 19, 17 and 440 µM.
Turning to `O=C(OCCc1c(-c2ccccc2Cl)c2cc(Cl)ccc2[nH]c1=O)C1CCCCC1`, the 50% inhibitory concentration (IC50) in the series with Hepatitis B virus [1] came out at 34 µM; in the series with Hepatitis B virus [2], 27 µM. Also, the “Selectivity Index” value stood at 1.4 in series [4] and 1.1 in series [5]. In series [3], this compound returned a cytotoxic concentration (CC50) of 38 µM.
For `O=C(O)Cc1c(-c2ccccc2Cl)c2cc(Cl)ccc2[nH]c1=O`, the half-inhibitory concentration (IC50) in the series with Hepatitis B virus [1] is greater than 950 µM; in the series with Hepatitis B virus [2], 350 µM. The “Selectivity Index” value in series [4] is given as 2.8; in series [5], less than 1. The 50% cytotoxic concentration (CC50) in series [3] worked out at 950 µM.
`CCCCC(=O)OCCc1c(-c2ccccc2Cl)c2cc(Cl)ccc2[nH]c1=O`: the IC50 in the series with Hepatitis B virus [1] is greater than 200 µM; in the series on Hepatitis B virus [2], 82 µM. The entries for the “Selectivity Index” value in series [4] and in series [5] were 2.4 and less than 1, respectively. In addition, in series [3], it took 200 µM to reach half-maximal cytotoxicity (CC50).
For the compound `C/C=C(\C)C(=O)OCCc1c(-c2ccccc2Cl)c2cc(Cl)ccc2[nH]c1=O`, the IC50 in the series with Hepatitis B virus [1] came out at 62 µM; in the series on Hepatitis B virus [2] it was 58 µM. The “Selectivity Index” value in series [4] turned out to be 6.1; in series [5], 5.6. The half-maximal cytotoxic concentration (CC50) in series [3] was 350 µM.
For the compound `CC12CCC(C(=O)OCCc3c(-c4ccccc4Cl)c4cc(Cl)ccc4[nH]c3=O)(OC1=O)C2(C)C` (stereo not drawn), the concentration for half-maximal inhibition (IC50) with Hepatitis B virus [1] was greater than 1800 µM; in the series on Hepatitis B virus [2], 1500 µM. Further, the “Selectivity Index” value in series [4] was greater than 1.2. In series [3], this compound had a CC50 greater than 1800 µM.
Turning to `Nc1ccn([C@@H]2CS[C@H](CO)O2)c(=O)n1` [LAMIVUDINE], the IC50 in the series on Hepatitis B virus [1] is 30000 µM; in the series with Hepatitis B virus [2] it was 27000 µM. In addition, the “Selectivity Index” value in series [4] is listed as 1.1; in series [5], 1.
As to `O=c1c(CCO)c(-c2ccccc2Cl)c2cc(Cl)ccc2n1Cc1c(F)cccc1F`, the IC50 in the series with Hepatitis B virus [1] was greater than 2300 µM; in the series with Hepatitis B virus [2] it was 87 µM. Moreover, in series [4], the “Selectivity Index” value was greater than 2.6. Besides, in series [3], the 50% cytotoxic concentration (CC50) was greater than 2300 µM.
For the compound `Clc1ccc2nc3c(c(-c4ccccc4Cl)c2c1)CCS3`, the IC50 with Hepatitis B virus [1] and in the series with Hepatitis B virus [2] was greater than 2400 µM throughout. The CC50 in series [3] was greater than 2400 µM.
Take `O=C(OCCc1c(-c2ccccc2Cl)c2cc(Cl)ccc2[nH]c1=O)c1cccs1`: the IC50 in the series with Hepatitis B virus [1] and with Hepatitis B virus [2] was greater than 1700 µM throughout. Moreover, in series [3], the CC50 is greater than 1700 µM.
